Assay results: ChEMBL document CHEMBL3272092, “Synthesis and antihypertensive activity of 5-thio-2-pyridinecarboxylic acid derivatives” (J Med Chem, 1978)

Key:
Rattus norvegicus [1] = assay: Antihypertensive activity in spontaneous hypertensive rat model assessed as decrease in blood pressure at 100 mg/kg, po administered for 2 to 4 days measured on day 2 to day 4; assay type: functional
Procedure, shortened: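 SHR, 4–6 per drug, were dosed daily by gavage for 2 or 4 consecutive days in 3% cornstarch, 5% PEG-400 and 1 drop Tween 80 per mL. After 1 h acclimation, systolic pressure was read by tail-cuff (inflated to 250 mmHg, then lowered; pulse reemergence), at least three readings, at 1, 2, 3 and 24 h post-dose. The peak fall is scored: +, <20 mm up to >80 mm.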

Rattus norvegicus [2] = assay: Toxicity in spontaneous hypertensive rat model assessed as effect on heart rate at 100 mg/kg, po administered for 2 to 4 days; assay type: organism-based; parameters: dose 100 mg/kg, route oral; conditions: in vivo
Procedure, shortened: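 Heart rate in SHR was counted from tail-cuff pressure pulses after 1 h acclimation. Rats (4–6 per drug) were gavaged daily for 2 or 4 days at 100 mg/kg (sometimes 200 mg/kg) in 3% cornstarch, 5% PEG-400 and 1 drop Tween 80 per mL. Recordings were at 1, 2, 3 and 24 h after each dose.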

Rattus norvegicus [3] = assay: Toxicity in spontaneous hypertensive rat model at 100 mg/kg, po administered for 2 to 4 days; assay type: organism-based; parameters: dose 100 mg/kg, route oral; conditions: in vivo

## Cc1cccc(CSc2ccc(C(=O)O)nc2)c1
Rattus norvegicus [1]
  Activity: <20 mmHg

## CC(Sc1ccc(C(=O)O)nc1)c1cccc(C(F)(F)F)c1 (centres undefined)
Rattus norvegicus [1]
  Activity: >40 mmHg

## COc1cccc(C[S+]([O-])c2ccc(C(=O)O)nc2)c1 (centres undefined)
Rattus norvegicus [1]
  Activity: <20 mmHg

## O=C([O-])c1ccc([S+]([O-])Cc2cccc(Br)c2)cn1.[Na+] (centres undefined)
Rattus norvegicus [1]
  Activity: >20 mmHg

## O=C(O)c1ccc(SCc2cccc(F)c2)cn1
Rattus norvegicus [1]
  Activity: >20 mmHg

## CCCCSc1ccc(C(=O)O)nc1
Rattus norvegicus [1]
  Activity: >20 mmHg
Rattus norvegicus [2]
  Activity: Non-toxic

## O=C([O-])c1ccc([S+]([O-])CCCc2ccccc2)cn1.[Na+] (centres undefined)
Rattus norvegicus [1]
  Activity: <20 mmHg

## O=C([O-])c1ccc(SCc2ccc(Br)cc2)cn1.[Na+]
Rattus norvegicus [1]
  Activity: >40 mmHg

## O=C([O-])c1ccc(SCc2ccc(F)cc2)cn1.[Na+]
Rattus norvegicus [1]
  Activity: >20 mmHg

## O=C(O)c1ccc(SCCc2ccccc2)cn1
Rattus norvegicus [3]
  Activity: Toxic

## O=C(O)c1ccc(SCc2cccc(Cl)c2)cn1
Rattus norvegicus [1]
  Activity: >40 mmHg

## N#Cc1cccc(CSc2ccc(C(=O)[O-])nc2)c1.[Na+]
Rattus norvegicus [1]
  Activity: >20 mmHg

## O=C(O)c1ccc(SCc2ccccc2Cl)cn1
Rattus norvegicus [1]
  Activity: <20 mmHg

## O=C(O)c1ccc(Sc2cccc(Cl)c2)cn1
Rattus norvegicus [1]
  Activity: >20 mmHg

## COc1ccc(C[S+]([O-])c2ccc(C(=O)O)nc2)cc1 (centres undefined)
Rattus norvegicus [1]
  Activity: >20 mmHg

## CC(c1cccc(C(F)(F)F)c1)[S+]([O-])c1ccc(C(=O)O)nc1 (centres undefined)
Rattus norvegicus [1]
  Activity: >20 mmHg

## Cc1ccc(CSc2ccc(C(=O)[O-])nc2)cc1.[Na+]
Rattus norvegicus [1]
  Activity: <20 mmHg

## O=C(O)c1ccc([S+]([O-])c2ccc(Cl)cc2)cn1 (centres undefined)
Rattus norvegicus [1]
  Activity: <20 mmHg
